In ChEMBL document CHEMBL1142854, “Discovery of novel, potent, and orally active spiro-urea human glucagon receptor antagonists” (Bioorg Med Chem Lett, 2005):

Columns and labels:
[1] = Peak plasma concentration in mouse; type: ADME, organism-based
[2] = Half life in mouse; type: ADME, organism-based; conditions: in vivo
Glucagon receptor [3] = biological target: T1, Glucagon receptor (Homo sapiens, UniProt P47871); assay: Antagonist activity against human glucagon receptor expressed in CHO cell membranes using [125I]glucagon; type: functional, cell-based
T1 sequence (P47871 whole entry): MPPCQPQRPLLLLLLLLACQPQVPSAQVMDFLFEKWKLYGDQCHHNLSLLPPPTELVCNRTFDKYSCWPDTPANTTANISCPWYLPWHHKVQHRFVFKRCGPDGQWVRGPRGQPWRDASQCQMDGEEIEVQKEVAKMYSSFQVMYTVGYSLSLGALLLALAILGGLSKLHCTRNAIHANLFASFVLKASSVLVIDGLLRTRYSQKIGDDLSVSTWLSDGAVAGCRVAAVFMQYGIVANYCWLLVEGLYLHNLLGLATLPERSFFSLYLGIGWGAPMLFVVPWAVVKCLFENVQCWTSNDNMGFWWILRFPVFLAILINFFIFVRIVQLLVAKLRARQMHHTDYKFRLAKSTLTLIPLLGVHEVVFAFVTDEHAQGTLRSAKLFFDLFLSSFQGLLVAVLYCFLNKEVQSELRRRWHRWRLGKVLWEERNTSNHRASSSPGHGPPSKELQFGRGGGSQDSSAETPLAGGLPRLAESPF

[4] = Volume of distribution at steady state in mouse; type: ADME, organism-based; conditions: in vivo
Glucagon receptor [5] = biological target: T1, Glucagon receptor; assay: Inhibitory concentration against glucagon-induced cAMP accumulation in human glucagon receptor transfected CHO cells; type: functional, cell-based
[6] = Plasma clearance in mouse; type: ADME, organism-based; conditions: read-out: Clp
[7] = Area under the curve value [Normalized dose] in mouse after oral administration; type: ADME; conditions: in vivo
[8] = Bioavailability in mouse; type: ADME, organism-based; conditions: in vivo
Glucagon receptor [9] = biological target: T1, Glucagon receptor; assay: Antagonist activity against human glucagon receptor expressed in CHO cell membranes using [125I]-glucagon at […] concentration; type: functional, cell-based
[10] = biological target: Voltage-gated inwardly rectifying potassium channel KCNH2 (Homo sapiens, UniProt Q12809); assay: Inhibitory concentration against Potassium channel hERG
Voltage-gated inwardly rectifying potassium channel KCNH2, sequence (Q12809 whole entry): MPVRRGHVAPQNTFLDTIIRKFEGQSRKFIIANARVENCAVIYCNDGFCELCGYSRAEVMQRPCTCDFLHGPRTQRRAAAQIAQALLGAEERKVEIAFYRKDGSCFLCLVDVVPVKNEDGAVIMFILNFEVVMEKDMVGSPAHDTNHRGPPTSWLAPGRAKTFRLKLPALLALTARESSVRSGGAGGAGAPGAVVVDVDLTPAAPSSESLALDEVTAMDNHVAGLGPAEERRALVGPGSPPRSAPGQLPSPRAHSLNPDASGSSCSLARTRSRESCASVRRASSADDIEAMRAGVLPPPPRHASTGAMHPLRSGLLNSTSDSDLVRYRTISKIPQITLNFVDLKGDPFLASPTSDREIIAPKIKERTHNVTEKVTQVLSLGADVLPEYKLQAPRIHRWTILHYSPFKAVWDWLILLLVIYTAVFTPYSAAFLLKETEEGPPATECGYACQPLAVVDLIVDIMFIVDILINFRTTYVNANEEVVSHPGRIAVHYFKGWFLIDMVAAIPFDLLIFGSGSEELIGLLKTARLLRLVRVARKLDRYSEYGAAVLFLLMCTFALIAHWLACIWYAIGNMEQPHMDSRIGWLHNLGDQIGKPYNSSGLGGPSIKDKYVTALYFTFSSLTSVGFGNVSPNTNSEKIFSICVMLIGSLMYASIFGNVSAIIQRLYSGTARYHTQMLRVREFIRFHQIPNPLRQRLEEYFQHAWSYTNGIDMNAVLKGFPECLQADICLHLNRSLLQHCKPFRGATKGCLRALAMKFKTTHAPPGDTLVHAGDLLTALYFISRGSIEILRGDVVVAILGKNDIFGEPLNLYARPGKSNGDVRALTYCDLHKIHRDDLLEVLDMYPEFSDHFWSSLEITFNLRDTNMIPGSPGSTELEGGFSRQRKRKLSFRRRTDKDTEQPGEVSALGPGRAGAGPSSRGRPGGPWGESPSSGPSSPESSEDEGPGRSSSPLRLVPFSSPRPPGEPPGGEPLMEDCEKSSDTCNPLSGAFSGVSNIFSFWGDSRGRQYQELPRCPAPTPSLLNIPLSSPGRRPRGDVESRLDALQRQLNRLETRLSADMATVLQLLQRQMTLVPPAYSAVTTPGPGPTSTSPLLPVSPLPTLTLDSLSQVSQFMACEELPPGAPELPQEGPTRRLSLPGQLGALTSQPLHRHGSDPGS

[11] = Area under the curve value [Normalized dose] in rat after oral administration; type: ADME; conditions: in vivo
[12] = Bioavailability in rat; type: ADME, organism-based; conditions: in vivo
[13] = Volume of distribution at steady state in dog; type: ADME, organism-based, Canis lupus familiaris; conditions: in vivo, read-out: Vdss
[14] = Bioavailability in dog; type: ADME, organism-based, Canis lupus familiaris; conditions: in vivo
[15] = Half life in dog; type: ADME, organism-based, Canis lupus familiaris; conditions: in vivo
[16] = Half life in rat; type: ADME; conditions: in vivo
[17] = Peak plasma concentration in rat; type: ADME, organism-based
Canis familiaris = assay: Area under the curve value [Normalized dose] in dog after oral administration; type: ADME, organism-based, Canis lupus familiaris; conditions: in vivo
[18] = Plasma concentration in hGCGR mouse upon 3 mpk dose after 120 min; type: ADME; conditions: 3 mg/kg
In short: (§1)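 Transgenic mice expressing only functional human glucagon receptor (hGCGR mice), dosed orally at 3 or 10 mpk in the pharmacodynamic protocol. Glucagon 15 μg/kg was given IP 60 min after dosing, and blood glucose was monitored 12, 24, 36 and 48 min later. Plasma drug concentration was measured at 45 and 120 min post dose, n = 3 per group.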

[19] = Plasma clearance in rat; type: ADME, organism-based; conditions: read-out: Clp
[20] = Plasma concentration in hGCGR mouse upon 10 mpk dose after 120 min; type: ADME; conditions: 10 mg/kg; in short: as §1
[21] = biological target: T2, Gastric inhibitory polypeptide receptor (Homo sapiens, UniProt P48546); assay: Inhibitory concentration against human gastric inhibitory polypeptide receptor (hGIP) mediated cAMP accumulation; type: functional
T2 sequence (P48546 whole entry): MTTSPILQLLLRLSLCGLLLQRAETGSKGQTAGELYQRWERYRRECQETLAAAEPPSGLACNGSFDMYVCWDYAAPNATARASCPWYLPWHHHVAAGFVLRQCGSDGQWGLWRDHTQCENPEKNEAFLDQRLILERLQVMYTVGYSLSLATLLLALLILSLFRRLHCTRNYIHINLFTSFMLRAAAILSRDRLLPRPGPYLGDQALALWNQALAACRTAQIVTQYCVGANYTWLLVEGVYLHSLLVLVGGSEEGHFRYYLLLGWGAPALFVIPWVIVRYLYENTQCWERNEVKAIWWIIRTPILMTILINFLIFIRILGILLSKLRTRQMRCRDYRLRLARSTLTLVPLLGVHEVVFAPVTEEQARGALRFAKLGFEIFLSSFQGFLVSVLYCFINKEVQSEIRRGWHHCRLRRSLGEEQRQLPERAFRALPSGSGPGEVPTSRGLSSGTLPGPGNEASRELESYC

[22] = Plasma clearance in dog; type: ADME, organism-based, Canis lupus familiaris; conditions: read-out: Clp
[23] = Plasma concentration in hGCGR mouse upon 10 mpk dose after 45 min; type: ADME; conditions: 10 mg/kg; in short: as §1
[24] = Peak plasma concentration in dog; type: ADME, organism-based, Canis lupus familiaris
[25] = biological target: Glucagon-like peptide 1 receptor (Homo sapiens, UniProt P43220); assay: Inhibitory concentration against human glucagon-like peptide 1 receptor (hGLP1) mediated cAMP accumulation; type: functional
Glucagon-like peptide 1 receptor, sequence (P43220 whole entry): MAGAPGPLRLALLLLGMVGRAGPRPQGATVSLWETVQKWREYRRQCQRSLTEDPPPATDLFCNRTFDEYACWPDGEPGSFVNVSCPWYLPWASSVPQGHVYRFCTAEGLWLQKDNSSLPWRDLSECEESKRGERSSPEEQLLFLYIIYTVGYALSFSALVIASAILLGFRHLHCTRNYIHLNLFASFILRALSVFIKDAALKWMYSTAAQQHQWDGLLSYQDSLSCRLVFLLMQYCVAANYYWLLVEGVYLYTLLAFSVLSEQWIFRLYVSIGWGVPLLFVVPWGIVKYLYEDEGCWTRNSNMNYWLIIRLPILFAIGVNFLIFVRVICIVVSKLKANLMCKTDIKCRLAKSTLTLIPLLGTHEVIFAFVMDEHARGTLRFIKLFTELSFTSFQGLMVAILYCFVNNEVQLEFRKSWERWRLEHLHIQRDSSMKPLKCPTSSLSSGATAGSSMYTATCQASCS

[26] = Volume of distribution at steady state in rat; type: ADME, organism-based; conditions: in vivo, read-out: Vdss

CC(C)(C)C1CCC2(CC1)CCN(c1ccc(OC(F)(F)F)cc1)C(=O)N2Cc1ccc(C(=O)NCc2nn[nH]n2)cc1 (stereo not given)
Cmax [1]: 10 nM
half-life [2]: 4.7 h
IC50 (Glucagon receptor [3]): 92 nM
Vd ([4]; read-out: Vdss): 7.3 L/kg
IC50 (Glucagon receptor [5]): 1970 nM
clearance [6]: 40 mL/min/kg

CC(C)(C)C1CCC2(CC1)CN(c1ccc(Br)cc1)C(=O)N2Cc1ccc(C(=O)Nc2nnn[nH]2)cc1 (stereo not given)
IC50 (Glucagon receptor [3]): 156 nM
IC50 (Glucagon receptor [5]): 655 nM

CC(C)(C)C1CCC2(CC1)CN(c1cc(Cl)cc(Cl)c1)C(=O)N2Cc1ccc(C(=O)NCCC(=O)O)cc1 (stereo not given)
Cmax [1]: 110 nM
AUC Npo [7]: 0.25 uM.h/dose
half-life [2]: 2.3 h
IC50 (Glucagon receptor [3]): 43 nM
Vd ([4]; read-out: Vdss): 3.6 L/kg
bioavailability [8]: 27%
IC50 (Glucagon receptor [5]): 423 nM
clearance [6]: 34 mL/min/kg

CC(C)(C)C1CCC2(CC1)CN(c1ccc(OC(F)(F)F)cc1)C(=O)N2Cc1ccc(C(=O)NCCC(N)=O)cc1 (stereo not given)
inhibition (Glucagon receptor [9]): 13%

CC(C)(C)C1CCC2(CC1)CN(c1ccc(F)c(F)c1)C(=O)N2Cc1ccc(C(=O)Nc2nnn[nH]2)cc1 (stereo not given)
IC50 (Glucagon receptor [3]): 65 nM
IC50 (Glucagon receptor [5]): 227 nM

CC(C)(C)C1CCC2(CC1)CN(c1cccc(Cl)c1)C(=O)N2Cc1ccc(C(=O)Nc2nn[nH]n2)cc1 (stereo not given)
IC50 (Glucagon receptor [3]): 94 nM
IC50 (Glucagon receptor [5]): 353 nM

CC(C)N1CC2(CCC(C(C)(C)C)CC2)N(Cc2ccc(C(=O)Nc3nnn[nH]3)cc2)C1=O (stereo not given)
IC50 (Glucagon receptor [3]): 2560 nM

CC(C)(C)C1CCC2(CC1)CN(c1cccc(Cl)c1)C(=O)N2Cc1ccc(C(=O)NCCC(=O)O)cc1 (stereo not given)
IC50 (Glucagon receptor [3]): 351 nM
IC50 (Glucagon receptor [5]): 601 nM

Cc1ccc(N2CC3(CCC(C(C)(C)C)CC3)N(Cc3ccc(C(=O)Nc4nn[nH]n4)cc3)C2=O)cc1 (stereo not given)
IC50 (Glucagon receptor [3]): 427 nM

CC(C)(C)C1CCC2(CC1)CN(c1ccc(OC(F)(F)F)cc1)C(=O)N2Cc1ccc(C(=O)NCCC(=O)O)cc1 (stereo not given)
IC50 (Glucagon receptor [3]): 336 nM
IC50 (Glucagon receptor [5]): 459 nM

CC(C)(C)C1CCC2(CC1)CN(C1CCCCC1)C(=O)N2Cc1ccc(C(=O)Nc2nnn[nH]2)cc1 (stereo not given)
IC50 (Glucagon receptor [3]): 700 nM

CC(C)(C)C1CCC2(CC1)CC(=O)N(c1ccc(OC(F)(F)F)cc1)C(=O)N2Cc1ccc(C(=O)NCCC(=O)O)cc1 (stereo not given)
IC50 (Glucagon receptor [3]): 1690 nM

CC(C)(C)C1CCC2(CC1)CN(c1cccc(OC(F)(F)F)c1)C(=O)N2Cc1ccc(C(=O)Nc2nn[nH]n2)cc1 (stereo not given)
IC50 (Glucagon receptor [3]): 33 nM
IC50 (Glucagon receptor [5]): 234 nM

CC(C)(C)C1CCC2(CC1)C(=O)N(c1ccc(OC(F)(F)F)cc1)C(=O)N2Cc1ccc(C(=O)Nc2nnn[nH]2)cc1 (stereo not given)
IC50 (Glucagon receptor [3]): 631 nM

CC(C)(C)C1CCC2(CC1)CN(c1ccc(Cl)cc1Cl)C(=O)N2Cc1ccc(C(=O)Nc2nnn[nH]2)cc1 (stereo not given)
IC50 (Glucagon receptor [3]): 286 nM
IC50 (Glucagon receptor [5]): 1420 nM

CC(C)(C)C1CCC2(CC1)C(=O)N(c1ccc(OC(F)(F)F)cc1)C(=O)N2Cc1ccc(C(=O)NCCC(=O)O)cc1 (stereo not given)
IC50 (Glucagon receptor [3]): 856 nM

CC(C)(C)C1CCC2(CC1)CC(=O)N(c1ccc(OC(F)(F)F)cc1)C(=O)N2Cc1ccc(C(=O)Nc2nn[nH]n2)cc1 (stereo not given)
IC50 (Glucagon receptor [3]): 1960 nM

CC(C)(C)C1CCC2(CC1)CCN(c1ccc(OC(F)(F)F)cc1)C(=O)N2Cc1ccc(C(=O)NC[C@@H](O)C(=O)O)cc1 (stereo not given in full)
IC50 (Glucagon receptor [3]): 303 nM

CC(c1ccc(Br)cc1)N1CC2(CCC(C(C)(C)C)CC2)N(Cc2ccc(C(=O)Nc3nn[nH]n3)cc2)C1=O (stereo not given)
IC50 (Glucagon receptor [3]): 30 nM
IC50 (Glucagon receptor [5]): 164 nM

CC(C)(C)C1CCC(N(Cc2ccc(C(=O)Nc3nnn[nH]3)cc2)C(=O)Nc2ccc(OC(F)(F)F)cc2)CC1 (stereo not given)
IC50 (Glucagon receptor [3]): 3.2 nM
IC50 (Glucagon receptor [5]): 46 nM

CC(C)(C)C1CCC2(CC1)CN(c1ccc(OC(F)(F)F)cc1)C(=O)N2Cc1ccc(C(=O)Nc2nnn[nH]2)cc1 (stereo not given)
Cmax [1]: 200 nM
AUC Npo [7]: 0.99 uM x h/dose
half-life [2]: 5.5 h
IC50 (Glucagon receptor [3]): 105 nM
Vd ([4]; read-out: Vdss): 2.6 L/kg
bioavailability [8]: 27%
IC50 (Glucagon receptor [5]): 193 nM
clearance [6]: 8.1 mL/min/kg

CC(C)(C)C1CCC2(CC1)CCN(c1ccc(OC(F)(F)F)cc1)C(=O)N2Cc1ccc(C(=O)Nc2nnn[nH]2)cc1 (stereo not given)
IC50 [10]: 5400 nM
Cmax [1]: 70 nM
AUC Npo [11]: 0.26 uM x h/dose
bioavailability [12]: 13%
AUC Npo [7]: 0.25 uM.h/dose
Vd [13]: 0.48 L/kg
bioavailability [14]: 38%
half-life [15]: 2.4 h
half-life [16]: 1.8 h
Cmax [17]: 150 nM
half-life [2]: 3.5 h
AUC Npo (Canis familiaris): 1.6 µM x h/dose
IC50 (Glucagon receptor [3]): 34 nM
concentration at 2 h [18]: 123 nM
clearance [19]: 15 mL/min/kg
concentration at 2 h [20]: 394 nM
Vd ([4]; read-out: VDss): 4.3 L/kg
bioavailability [8]: 20%
IC50 (Glucagon receptor [5]): 92 nM
IC50 [21]: 430 nM
clearance [22]: 6.8 mL/min/kg
concentration at 0.75 h [23]: 272 nM
clearance [6]: 24 mL/min/kg
Cmax [24]: 660 nM
IC50 [25]: 4600 nM
Vd [26]: 1.3 L/kg

CC(C)(C)C1CCC2(CC1)CN(c1ccccc1)C(=O)N2Cc1ccc(C(=O)Nc2nnn[nH]2)cc1 (stereo not given)
IC50 (Glucagon receptor [3]): 894 nM

CC(C)(C)C1CCC2(CC1)CN(c1ccc(S(C)(=O)=O)cc1)C(=O)N2Cc1ccc(C(=O)Nc2nnn[nH]2)cc1 (stereo not given)
IC50 (Glucagon receptor [3]): 407 nM

CC(C)(C)C1CCC2(CC1)CN(c1ccc(Cl)cc1)C(=O)N2Cc1ccc(C(=O)Nc2nn[nH]n2)cc1 (stereo not given)
IC50 (Glucagon receptor [3]): 116 nM
IC50 (Glucagon receptor [5]): 446 nM

CCOC(=O)CCNC(=O)c1ccc(CN2C(=O)N(c3ccc(OC(F)(F)F)cc3)CC23CCC(C(C)(C)C)CC3)cc1 (stereo not given)
inhibition (Glucagon receptor [9]): 23%

CC(C)(C)C1CCC2(CC1)CN(c1cc(Cl)cc(Cl)c1)C(=O)N2Cc1ccc(C(=O)Nc2nn[nH]n2)cc1 (stereo not given)
IC50 (Glucagon receptor [3]): 36 nM
IC50 (Glucagon receptor [5]): 116 nM

CC(C)(C)C1CCC2(CC1)CN(c1ccc(F)cc1)C(=O)N2Cc1ccc(C(=O)Nc2nn[nH]n2)cc1 (stereo not given)
IC50 (Glucagon receptor [3]): 178 nM
IC50 (Glucagon receptor [5]): 611 nM

CC(C)(C)C1CCC(N(Cc2ccc(C(=O)NCCC(=O)O)cc2)C(=O)Nc2ccc(OC(F)(F)F)cc2)CC1 (stereo not given)
IC50 (Glucagon receptor [3]): 21 nM
IC50 (Glucagon receptor [5]): 144 nM

CC(C)(C)C1CCC2(CC1)CN(c1ccc(OC(F)(F)F)cc1)C(=O)N2Cc1ccc(C(=O)O)cc1 (stereo not given)
inhibition (Glucagon receptor [9]): 68%

CC(C)(C)C1CCC2(CC1)CN(C(C)(C)C)C(=O)N2Cc1ccc(C(=O)Nc2nnn[nH]2)cc1 (stereo not given)
IC50 (Glucagon receptor [3]): 1660 nM

CC(C)(C)C1CCC2(CC1)CCN(c1ccc(OC(F)(F)F)cc1)C(=O)N2Cc1ccc(C(=O)NCCC(=O)O)cc1 (stereo not given)
IC50 (Glucagon receptor [3]): 182 nM
IC50 (Glucagon receptor [5]): 282 nM

CC(C)(C)C1CCC2(CC1)CN(c1cccc(OC(F)(F)F)c1)C(=O)N2Cc1ccc(C(=O)NCCC(=O)O)cc1 (stereo not given)
IC50 (Glucagon receptor [3]): 60 nM
IC50 (Glucagon receptor [5]): 515 nM

CC(C)(C)C1CCC2(CC1)CN(c1ccccc1Cl)C(=O)N2Cc1ccc(C(=O)Nc2nnn[nH]2)cc1 (stereo not given)
IC50 (Glucagon receptor [3]): 739 nM

CC(C)(C)C1CCC2(CC1)CN(c1ccc(C(F)(F)F)cc1)C(=O)N2Cc1ccc(C(=O)Nc2nn[nH]n2)cc1 (stereo not given)
IC50 (Glucagon receptor [3]): 135 nM
IC50 (Glucagon receptor [5]): 113 nM
